Experiments:
Assay type in all cases: functional
SK-MEL-5 = assay: Cytotoxicity against human SK-MEL-5 cells
How it was run: (§1)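 Five-dose in vitro screen on the full sixty human tumour cell line panel. Three response parameters derived per cell line: GI50, TGI and LC50, given in μM.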

SF-295 [1] = assay: Cytotoxicity against human SF295 cells assessed as growth inhibition at 10 uM; details: read-out: GI
How it was run: (§2)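 Single-dose screen on human tumour cell lines. Growth of treated cells is expressed as percent of untreated growth, plotted as a mean graph, and reported as percent growth inhibition.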

NCI/ADR-RES = assay: Cytotoxicity against human NCI/ADR-RES cells; how it was run: as §1
HOP-92 = assay: Cytotoxicity against human HOP92 cells
SNB-75 [2] = assay: Cytotoxicity against human SNB75 cells; how it was run: as §1
UO-31 [3] = assay: Cytotoxicity against human UO31 cells assessed as growth inhibition at 10 uM; details: read-out: GI
How it was run: (§3)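 Single-dose screen in a sixty-cell human tumour line panel; percent growth of treated cells relative to untreated was read and reported as percentage growth inhibition, shown as a mean graph. Compounds meeting the threshold inhibition criteria went on to five-dose testing.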

BT-549 [4] = assay: Cytotoxicity against human BT549 cells assessed as growth inhibition at 10 uM; details: read-out: GI
RPMI-8226 = assay: Cytotoxicity against human RPMI8226 cells assessed as growth inhibition at 10 uM; details: read-out: GI; how it was run: as §2
K562 = assay: Cytotoxicity against human K562 cells
HCT-116 = assay: Cytotoxicity against human HCT116 cells
A549 = assay: Cytotoxicity against human A549/ATCC cells
RXF 393 = assay: Cytotoxicity against human RXF393 cells assessed as growth inhibition at 10 uM; details: read-out: GI; how it was run: as §2
UACC-62 [5] = assay: Cytotoxicity against human UACC62 cells
How it was run: (§4)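 Five-dose in vitro screen across the full sixty-cell human tumour line panel. Three response parameters were derived from the dose-response data: GI50, TGI and LC50, expressed in μM/l.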

IGROV-1 [6] = assay: Cytotoxicity against human IGROV1 cells assessed as growth inhibition at 10 uM; details: read-out: GI
HOP-62 = assay: Cytotoxicity against human HOP62 cells
BT-549 [7] = assay: Cytotoxicity against human BT549 cells
SK-MEL-28 = assay: Cytotoxicity against human SK-MEL-28 cells; how it was run: as §1
CAKI-1 [8] = assay: Cytotoxicity against human Caki1 cells
A498 [9] = assay: Cytotoxicity against human A498 cells assessed as growth inhibition at 10 uM; details: read-out: GI
SW-620 = assay: Cytotoxicity against human SW620 cells; how it was run: as §1
MDA-MB-231 = assay: Cytotoxicity against human MDA-MB-231 cells; how it was run: as §1
SNB-75 [10] = assay: Cytotoxicity against human SNB75 cells assessed as growth inhibition at 10 uM; details: read-out: GI; how it was run: as §2
KM12 = assay: Cytotoxicity against human KM12 cells
IGROV-1 [11] = assay: Cytotoxicity against human IGROV1 cells
SK-OV-3 [12] = assay: Cytotoxicity against human SKOV3 cells; how it was run: as §1
OVCAR-3 = assay: Cytotoxicity against human OVCAR3 cells; how it was run: as §1
ACHN = assay: Cytotoxicity against human ACHN cells assessed as growth inhibition at 10 uM; details: read-out: GI
M14 = assay: Cytotoxicity against human M14 cells
SF-295 [13] = assay: Cytotoxicity against human SF295 cells; how it was run: as §1
UO-31 [14] = assay: Cytotoxicity against human UO31 cells; how it was run: as §4
CAKI-1 [15] = assay: Cytotoxicity against human Caki1 cells assessed as growth inhibition at 10 uM; details: read-out: GI
Staphylococcus aureus = assay: Antibacterial activity against Staphylococcus aureus ATCC 6538P assessed as diameter of inhibition zone at 1 mg/ml after 24 hrs by cup diffusion method (reference value: 15 mm); details: read-out: DIZ
UACC-62 [16] = assay: Cytotoxicity against human UACC62 cells assessed as growth inhibition at 10 uM; details: read-out: GI; how it was run: as §3
SN12C = assay: Cytotoxicity against human SN12C cells; how it was run: as §1
MDA-MB-468 [17] = assay: Cytotoxicity against human MDA-MB-468 cells assessed as growth inhibition at 10 uM; details: read-out: GI; how it was run: as §2
TK-10 = assay: Cytotoxicity against human TK10 cells; how it was run: as §4
Candida albicans = assay: Antifungal activity against Candida albicans ATCC 2091 assessed as diameter of inhibition zone at 1 mg/ml after 48 hrs by cup diffusion method (reference value: 22 mm); details: ATCC 2091, 48 h, read-out: DIZ
SF-539 = assay: Cytotoxicity against human SF539 cells; how it was run: as §1
786-0 = assay: Cytotoxicity against human 786-0 cells
HT-29 = assay: Cytotoxicity against human HT-29 cells
A498 [18] = assay: Cytotoxicity against human A498 cells
SK-OV-3 [19] = assay: Cytotoxicity against human SKOV3 cells assessed as growth inhibition at 10 uM; details: read-out: GI; how it was run: as §2
NCI-H322M = assay: Cytotoxicity against human NCI-H322M cells; how it was run: as §1
MDA-MB-468 [20] = assay: Cytotoxicity against human MDA-MB-468 cells; how it was run: as §1
[21] = read-out: LC50 (the source's name)

N#Cc1c(-c2ccccc2)nc(SCC2CO2)nc1N1CCOCC1 (configuration not stated)
GI50 (SK-MEL-5): 17 µM | TGI (SK-MEL-5): > 100 µM | CC50 (SK-MEL-5; [21]): > 100 µM | inhibition of growth at 10 µM (SF-295 [1]): 90.9% | GI50 (NCI/ADR-RES): 11.8 µM | TGI (NCI/ADR-RES): > 100 µM | CC50 (NCI/ADR-RES; [21]): > 100 µM | GI50 (HOP-92): 2.44 µM | TGI (HOP-92): 8.7 µM | CC50 (HOP-92; [21]): > 100 µM | GI50 (SNB-75 [2]): 2.15 µM | TGI (SNB-75 [2]): 68.2 µM | CC50 (SNB-75 [2]; [21]): > 100 µM | inhibition of growth at 10 µM (UO-31 [3]): 70.5% | inhibition of growth at 10 µM (BT-549 [4]): 88.6% | inhibition of growth at 10 µM (RPMI-8226): 52.1% | GI50 (K562): > 100 µM | TGI (K562): > 100 µM | CC50 (K562; [21]): > 100 µM | GI50 (HCT-116): 18.4 µM | TGI (HCT-116): > 100 µM | CC50 (HCT-116; [21]): > 100 µM | GI50 (A549): 27.9 µM | TGI (A549): > 100 µM | CC50 (A549; [21]): > 100 µM | inhibition of growth at 10 µM (RXF 393): 68.5% | GI50 (UACC-62 [5]): 3.12 µM | TGI (UACC-62 [5]): 75.5 µM | CC50 (UACC-62 [5]; [21]): > 100 µM | inhibition of growth at 10 µM (IGROV-1 [6]): 61.9% | GI50 (HOP-62): 4.34 µM | TGI (HOP-62): 75.3 µM | CC50 (HOP-62; [21]): > 100 µM | GI50 (BT-549 [7]): 3.22 µM | TGI (BT-549 [7]): > 100 µM | CC50 (BT-549 [7]; [21]): > 100 µM | GI50 (SK-MEL-28): 5.45 µM | TGI (SK-MEL-28): 98.3 µM | CC50 (SK-MEL-28; [21]): > 100 µM | GI50 (CAKI-1 [8]): 0.635 µM | TGI (CAKI-1 [8]): 31.4 µM | CC50 (CAKI-1 [8]; [21]): > 100 µM | inhibition of growth at 10 µM (A498 [9]): 115% | GI50 (SW-620): 25 µM | TGI (SW-620): > 100 µM | CC50 (SW-620; [21]): > 100 µM | GI50 (MDA-MB-231): 10 µM | TGI (MDA-MB-231): > 100 µM | CC50 (MDA-MB-231; [21]): > 100 µM | inhibition of growth at 10 µM (SNB-75 [10]): 65.9% | GI50 (KM12): 27.1 µM | TGI (KM12): > 100 µM | CC50 (KM12; [21]): > 100 µM | GI50 (IGROV-1 [11]): 1.79 µM | TGI (IGROV-1 [11]): 23.3 µM | CC50 (IGROV-1 [11]; [21]): > 100 µM | GI50 (SK-OV-3 [12]): 14.1 µM | TGI (SK-OV-3 [12]): 75.2 µM | CC50 (SK-OV-3 [12]; [21]): > 100 µM | GI50 (OVCAR-3): 4.19 µM | TGI (OVCAR-3): 47.8 µM | CC50 (OVCAR-3; [21]): > 100 µM | inhibition of growth at 10 µM (ACHN): 40.8% | GI50 (M14): 11.9 µM | TGI (M14): > 100 µM | CC50 (M14; [21]): > 100 µM | GI50 (SF-295 [13]): 1.46 µM | TGI (SF-295 [13]): 20.4 µM | CC50 (SF-295 [13]; [21]): > 100 µM | GI50 (UO-31 [14]): 7.57 µM | TGI (UO-31 [14]): > 100 µM | CC50 (UO-31 [14]; [21]): > 100 µM | inhibition of growth at 10 µM (CAKI-1 [15]): 61.4% | zone of inhibition at 1000 µg/mL (Staphylococcus aureus): 15 mm | inhibition of growth at 10 µM (UACC-62 [16]): 48.1% | GI50 (SN12C): 16.4 µM | TGI (SN12C): > 100 µM | CC50 (SN12C; [21]): > 100 µM | inhibition of growth at 10 µM (MDA-MB-468 [17]): 44.1% | GI50 (TK-10): 4.63 µM | TGI (TK-10): > 100 µM | CC50 (TK-10; [21]): > 100 µM | zone of inhibition at 1000 µg/mL (Candida albicans): 22 mm | GI50 (SF-539): 19.8 µM | TGI (SF-539): > 100 µM | CC50 (SF-539; [21]): > 100 µM | GI50 (786-0): 2.7 µM | TGI (786-0): 21.3 µM | CC50 (786-0; [21]): > 100 µM | GI50 (HT-29): 36.8 µM | TGI (HT-29): > 100 µM | CC50 (HT-29; [21]): > 100 µM | GI50 (A498 [18]): 1.06 µM | TGI (A498 [18]): 5.28 µM | CC50 (A498 [18]; [21]): > 100 µM | inhibition of growth at 10 µM (SK-OV-3 [19]): 71.9% | GI50 (NCI-H322M): 8.31 µM | TGI (NCI-H322M): > 100 µM | CC50 (NCI-H322M; [21]): > 100 µM | GI50 (MDA-MB-468 [20]): 4.82 µM | TGI (MDA-MB-468 [20]): > 100 µM | CC50 (MDA-MB-468 [20]; [21]): > 100 µM

Source: ChEMBL document CHEMBL2413060, “Synthesis, biological evaluation and molecular docking studies of some pyrimidine derivatives” (2013)
